Assay results gathered from unrelated publications.
Protocols differ between the studies behind these lines.
Target: Casein kinase II subunit alpha' (CSNK2A2, Homo sapiens, UniProt P19784)

Compound	observed	method	concentration	remaining binding [%]
O=C(NCCCN1CCOCC1)c1ccc(Nc2ncc(Cl)c(-c3ccc(Cl)s3)n2)cc1	binding	competition with immobilised ligand	1 µM	0.2
C=CC(=O)N1CCC(C(=O)NCC(=O)N2CCN(c3nc(-c4cnc(N)nc4C(F)F)nc(N4CCOCC4)n3)CC2)CC1	binding	competition with immobilised ligand	1 µM	100
Cc1cc(C)c(-n2ccn3nc(-c4cccnc4)cc23)cc1NC(=O)c1cc(C#N)cc(S(F)(F)(F)(F)F)c1	cell-free assay	competition with immobilised ligand	0.1 µM	82.4
CN(C)c1nccc(-c2cnn3ncccc23)n1	binding		1 µM	39
CN(C)C(=O)Cn1cc(-c2nc(C3(c4ccc(-c5cnc(N)nc5)cc4)CC3)no2)cn1	cell-free assay	competition with immobilised ligand	1 µM	100
C[C@H]1CCN(c2nccc(-c3cnn4ncccc34)n2)C1	binding		1 µM	56
COc1cnc(Nc2cccc(S(N)(=O)=O)c2)nc1N1CCN(c2ccccc2)C(=O)C1	binding	competition with immobilised ligand	1 µM	86
CCOCCn1cc(C(=O)Nc2ccc(-n3nc(-c4cccnc4)cc3C(F)(F)F)cn2)ccc1=O	cell-free assay	competition with immobilised ligand	1 µM	100
COc1cnc(Nc2cccc(S(N)(=O)=O)c2)nc1N1CCN(c2ccccc2)CC1	binding	competition with immobilised ligand	1 µM	90
O=C(c1ccc(Nc2ncc(Cl)c(-c3cc4ccccc4s3)n2)cc1)N1CCC(N2CCCC2)CC1	binding	competition with immobilised ligand	1 µM	0.1
C[C@@H](c1ccc(-n2cnc3c(N)ncnc32)cc1)N1CCc2nn(C)c(Cc3ccccc3)c2C1=O	binding	competition with immobilised ligand	0.1 µM	86
CC1=C(C#N)[C@@H](c2ccc3[nH]nc(C)c3c2)C(C#N)=C(c2ccc(Cl)cc2)N1	cell-free assay	competition with immobilised ligand	1 µM	100
Nc1ncc2c(n1)-c1c([nH]c3ccc(C#CC4CC4)cc13)CCCC2	binding	competition with immobilised ligand	1 µM	82
O=C(c1ccc(Nc2ncc(Cl)c(-c3ccc(Cl)s3)n2)cc1)N1CCC(N2CCCC2)CC1	binding	competition with immobilised ligand	1 µM	0.15
N[C@H]1CCN(c2nccc(-c3cnn4ncccc34)n2)C1	binding		1 µM	88
CCN1CCN(Cc2ccc(C(=O)Nc3ccc(C)c(Oc4ccc5c(c4)CC(=O)N5)c3)cc2C(F)(F)F)CC1	binding	competition with immobilised ligand	1 µM	95
CN(C)c1nccc(-c2cnc3ncccn23)n1	binding		1 µM	24
CN([C@@H]1CCc2c(CC(=O)O)c3cc(S(C)(=O)=O)ccc3n2C1)S(=O)(=O)c1ccc(F)cc1	cell-free assay	competition with immobilised ligand	1 µM	100
F[C@@H]1CCN(c2nccc(-c3cnn4ncccc34)n2)C1	binding		1 µM	100
O=C(NCC1CCOCC1)c1n[nH]cc1NC(=O)c1c(F)cccc1F	binding	competition with immobilised ligand	1 µM	76
CN(c1nccc(-c2cnn3ncccc23)n1)C1CC1	binding		1 µM	100
O=C(NS(=O)(=O)c1ccc(NCC2CCOCC2)c([N+](=O)[O-])c1)c1ccc(N2CCN(Cc3ccc(C(F)(F)F)cc3-c3ccc(Cl)cc3)CC2)cc1Oc1cnc2[nH]ccc2c1	cell-free assay	competition with immobilised ligand	1 µM	100
